Where a SMILES comes first, the peptide text is derived from it. [ ]: non-standard residue; d: D form.
Columns and labels:
Assay type in all cases: in vivo, human
[1] = test system: patients with early stage HD; assay: Safety: treatment-emergent adverse events, laboratory, vital signs, ECG
Procedure, shortened: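 The trial was randomized and placebo-controlled in early HD. Part 1 gave 5, 15 or 25 mg subcutaneously once daily for 7 days (6 active, 2 placebo per cohort). Part 2 re-randomized patients 12:12 to 28 days. Adverse events, vitals, laboratory, ECG and physical examination were recorded on clinic days and at home visits (days 7, 14, 21 in Part 2). Plasma histamine was sampled 15 and 30 min post-dose.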

[2] = Plasma pharmacokinetics of SBT-020
Procedure, shortened: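 Dosing was subcutaneous once daily. In Part 1, 24-h plasma profiles were taken on day 1 and at steady state (day 7); Part 2 used steady-state troughs only. Plasma aliquots were spiked with 5% aqueous formic acid, and active-arm samples were assayed by validated LC-MS (LLOQ 2.5 ng/mL). Noncompartmental analysis set pre-Cmax values below LLOQ to zero and excluded post-Cmax ones.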

[3] = test system: mitochondrial function in calf muscle; assay: Dynamic 31P-MRS of calf skeletal muscle
Procedure, shortened: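 Calf muscle was scanned by dynamic 31P-MRS at 7 T with a surface coil and an MRI-compatible pedal ergometer, before, during and after exercise (pulse-acquire, 2-s resolution, flip 45°, 1 average). Pi, PCr and ATP peaks were integrated. τPCr came from a monoexponential fit, and pH from the PCr–Pi frequency difference. Scans were repeated after a 10-min break if end-exercise pH was <6.8. Outliers deviating >5% (up to 10%) were removed. Timing: screening and day 7 (Part 1), day −1 and day 27 (Part 2), 1.5 h post-dose. Analysis was ANCOVA; the posthoc split used the pre-dose median.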

[4] = test system: mitochondrial function in the visual cortex; assay: 31P-MRS of the visual cortex before, during and after visual stimulation; settings: Part 2, 25 mg s.c. once daily 28 d
Procedure, shortened: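 At 3 T, a 6-cm 31P transmit/receive surface coil was placed over the visual cortex, positioned using a 10-mm water sphere on 1H images. Adiabatic pulse-acquire (TR 2 s, flip 90°) FIDs were collected for 4 min at rest (128 averages), 8 min during visual activation (256) and 8 min after (256). Time-domain fitting with prior knowledge gave PCr/ATP, Pi/PCr, Pi/ATP and pH. Scans ran on day −1 and 1.5 h post-dose on day 27; mixed-model ANCOVA used baseline as covariate.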

[5] = Part 1, 5 mg s.c. once daily 7 d, n=6, day 7
[6] = Part 1, 15 mg s.c. once daily 7 d, n=6, day 7
[7] = Part 1, 25 mg s.c. once daily 7 d, ANCOVA
[8] = Part 1, 25 mg s.c. once daily 7 d, n=6, day 7
[9] = Part 2, 25 mg s.c. once daily 28 d, ANCOVA
[10] = Part 2, 25 mg s.c. once daily 28 d, n=11, day 27

N=C(N)NCCC[C@@H](NC(=O)[C@@H](N)Cc1ccccc1)C(=O)N[C@@H](Cc1ccccc1)C(=O)N[C@@H](CCCCN)C(N)=O [SBT‐020, H‐Phe‐D‐Arg‐Phe‐Lys‐NH2] (H-F[dR]FK-NH2)
Overall safety ([1]; 5, 15, 25 mg s.c. once daily 7 d and 25 mg 28 d): safe in all dose levels
Plasma histamine levels ([1]; 15 and 30 minutes after administration): not elevated
Severity of injection site reactions ([1]; Parts 1 and 2, developed within a few minutes of dosing, resolved within the hour): mild
Exposure higher between day 1 and day 7 ([2]; Part 1, 25‐mg dose cohort): approximately 10%
Accumulation ([2]; Part 2, weekly trough samples, 28 days of daily 25 mg s.c.): did not accumulate
Median percentage of extrapolated AUC ([2]; Part 1 day 7, 15‐mg cohort): less than 2%
Apparent elimination half‐life ([2]; Part 1 day 7, 15‐mg cohort, mean): 3.94 h
Median percentage of extrapolated AUC ([2]; Part 1 day 7, 25‐mg cohort): less than 2%
Tmax ([2]; human, plasma, sc): ~1 h
Dose proportionality of exposure ([2]; once daily subcutaneous administration): dose‐proportional exposure
τPCr with 31P‐MRS, contrast vs placebo (95% CI) ([3]; Part 1, 5 mg s.c. once daily 7 d, ANCOVA): 6.505 (−3.4601, 16.4696) P = .1844 s
PCr/ATP resting phase 31P‐MRS scan, LS mean [3, 5]: 3.7838
PCr/pi resting phase 31P‐MRS scan, LS mean [3, 5]: 9.9289
τPCr with 31P‐MRS, LS mean ([3]; Part 1, 5 mg s.c. once daily 7 d, n=6, day 7, 1.5 h post dose): 40.9016 s
τPCr with 31P‐MRS, contrast vs placebo (95% CI) ([3]; Part 1, 15 mg s.c. once daily 7 d, ANCOVA): 8.807 (−1.0294, 18.6436) P = .0757 s
PCr/ATP resting phase 31P‐MRS scan, LS mean [3, 6]: 3.8400
PCr/pi resting phase 31P‐MRS scan, LS mean [3, 6]: 11.5607
τPCr with 31P‐MRS, LS mean ([3]; Part 1, 15 mg s.c. once daily 7 d, n=6, day 7, 1.5 h post dose): 43.2040 s
PCr/pi resting phase 31P‐MRS scan, contrast vs placebo (95% CI) [3, 7]: 0.7604 (−1.0773, 2.598) P = .3948
τPCr with 31P‐MRS, contrast vs placebo (95% CI) [3, 7]: 5.477 (−5.5072, 16.4620) P = .3047 s
PCr/ATP resting phase 31P‐MRS scan, LS mean [3, 8]: 3.8510
PCr/pi resting phase 31P‐MRS scan, LS mean [3, 8]: 11.2289
τPCr with 31P‐MRS, LS mean ([3]; Part 1, 25 mg s.c. once daily 7 d, n=6, day 7, 1.5 h post dose): 39.8743 s
Mean τPCr after 7 days of treatment ([3]; Part 1, 5‐mg cohort, baseline mean 41.9): 42.5 s
Mean τPCr after 7 days of treatment ([3]; Part 1, 15‐mg cohort, baseline mean 40.0): 43.1 s
Mean τPCr after 7 days of treatment ([3]; Part 1, 25‐g cohort (so in the source), baseline mean 39.2): 38.8 s
Effect on τPCr, ∆Ψm and percentage of dysfunctional PBMCs ([3]; Part 1, after 7 days of treatment, 5, 15, 25 mg): No overall or dose‐related effects
PCr/ATP resting phase 31P‐MRS scan, contrast vs placebo (95% CI) [3, 9]: −.07 (−0.3, 0.2) P = .54
PCr/pi resting phase 31P‐MRS scan, contrast vs placebo (95% CI) [3, 9]: 0.1 (−2.0, 2.1) P = .94
τPCr with 31P‐MRS, contrast vs placebo (95% CI) [3, 9]: 2.8 (−9.3, 15.0) P = .63 sec
PCr/ATP resting phase 31P‐MRS scan, LS mean [3, 10]: 3.7
PCr/pi resting phase 31P‐MRS scan, LS mean [3, 10]: 10.2
τPCr with 31P‐MRS, LS mean ([3]; Part 2, 25 mg s.c. once daily 28 d, n=11, day 27, 1.5 h post dose): 40.8 s
Change of τPCr, posthoc ([3]; Part 2, active, high mitochondrial function group (τPCr of < 42.4 s)): did not decrease
Effect on τPCr, ∆Ψm and percentage of dysfunctional PBMCs ([3]; Part 2, after 28 days of treatment, 25 mg): No overall effects
Effect on brain mitochondrial function compared to placebo [4]: No overall statistically significant effect
PCr/ATP after visual stimulation (central 31P‐MRS), contrast vs placebo (95% CI) ([4]; ANCOVA): −0.02 (−0.1, 0.05) P = .57
Pi/ATP after visual stimulation (central 31P‐MRS), contrast vs placebo (95% CI) ([4]; ANCOVA): 0.0073 (−0.0270, 0.0415) P = .6613
Pi/ATP before visual stimulation (central 31P‐MRS), contrast vs placebo (95% CI) ([4]; ANCOVA): −0.002 (−0.02, 0.02) P = .80
Pi/ATP during visual stimulation (central 31P‐MRS), contrast vs placebo (95% CI) ([4]; ANCOVA): −0.004 (−0.02, 0.01) P = .57
Pi/PCr after visual stimulation (central 31P‐MRS), contrast vs placebo (95% CI) ([4]; ANCOVA): 0.02 (−0.02, 0.06) P = .32
Pi/PCr before visual stimulation (central 31P‐MRS), contrast vs placebo (95% CI) ([4]; ANCOVA): 0.0007 (−0.02, 0.02) P = .93
Pi/PCr during visual stimulation (central 31P‐MRS), contrast vs placebo (95% CI) ([4]; ANCOVA): 0.004 (−0.03, 0.03) P = .81

Reference: publication PMC8247328 (British Journal of Clinical Pharmacology, 2020)
